The values that follow come from the array DNA melting data of Ke et al. (doi:10.1101/2024.01.08.574731).

Series [1] in a line: melting temperature; fluorescence melt of hairpins on a sequencing array, two-state fit, raised by 9.35 °C to match UV melts. To be noted: sodium 0.088 M. In short, it runs like this:
(§1)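 Melting temperature and folding enthalpy were derived from bootstrapped two-state fits. The fitted temperatures were raised by 9.35 °C to agree with UV melts, and four replicates were combined by inverse variance. The underlying data were Cy3 fluorescence images of library hairpins, with annealed Cy3 and quencher oligos, on a sequenced MiSeq flow cell in 50 mM Na-HEPES pH 8.0, 25 mM NaCl, taken in 2.5 °C steps up to 60 °C, normalised to pre-quench Cy3 and to control constructs.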

Series [2] can be described thus: folding enthalpy; higher = less favourable; fluorescence melt of hairpins on a sequencing array, two-state fit. To be noted: sodium 0.088 M. An outline of the steps:
as §1

As to GTGTCGGCGAAAGCCCAC (((..(((....)))))), the Tm in series [1] worked out at 43.8 °C. Besides, the folding enthalpy in series [2] is -13.5 kcal/mol.
As to GCGACTCGAAAGAGCCGC (((.(((....))).))), the Tm in series [1] worked out at 60.2 °C. In series [2], the folding enthalpy is -47 kcal/mol.
For GTTTACACGAAAGTGAAC (((..(((....)))))), in that order: 25.7 °C and -11.9 kcal/mol.
Take GCCAGGCGAAAGCCTAGC ((.((((....)))).)): in series [1], the Tm was 51.4 °C. For the same sequence, in series [2], the folding enthalpy is -15.7 kcal/mol.
As for CGCGGAACATCCGCG ((((((...)))))), the Tm in series [1] amounted to 69 °C. For the same sequence, in series [2], the folding enthalpy is -27.5 kcal/mol.
For the sequence GCCGATCGAAAGATGGC (((.(((....)))))), the Tm in series [1] amounted to 54.5 °C. The folding enthalpy in series [2] is -26.7 kcal/mol.
Consider CTGCAGAAATGCAG (((((....))))), for which the Tm in series [1] came to 53.4 °C. For the same sequence, in series [2], the folding enthalpy was -21 kcal/mol.
On to GATCACGGGAGTGATC ((((((....)))))), for which, in series [1], the Tm amounted to 68.5 °C. Further, the folding enthalpy in series [2] was -37.6 kcal/mol.
For GGACATCGAAAGATTCC (((.(((....)))))), in that order: 38.6 °C and -26.4 kcal/mol.
For GCTGTCGAAAGACTCAGC ((((((....)))..))), in that order: 40.5 °C and -18.7 kcal/mol.
For GATCTTTCAAAGATC ((((((...)))))), in that order: 44.5 °C and -28.5 kcal/mol.
On to GCCGTTGGAAACAATGGC (((.(((....))).))), for which the Tm in series [1] was 55.8 °C. Further, the folding enthalpy in series [2] was -36.6 kcal/mol.
As for GCGCCCGAAAGGGGTCGC ((((((....)))..))), the Tm in series [1] worked out at 58.3 °C. In addition, the folding enthalpy in series [2] was -19.5 kcal/mol.
For the sequence GCAATGGGAAACTATTGC (((((.(....).))))), the Tm in series [1] amounted to 47 °C. The folding enthalpy in series [2] is -33.5 kcal/mol.
With GCCAGAGGAAACTCTAGC ((.((((....)))).)), in series [1], the Tm turned out to be 34.1 °C. Further, the folding enthalpy in series [2] is -17.3 kcal/mol.
Regarding GGAGTTGGAAACAGCTCC ((((.((....)).)))), the Tm in series [1] came to 50.2 °C. The folding enthalpy in series [2] was -43.9 kcal/mol.
On to GCGCGACGAAAGTCCGC (((.(((....)))))), for which the Tm in series [1] turned out to be 66.8 °C. The folding enthalpy in series [2] was -29 kcal/mol.
For GAATATGGAAACATATTC (((((((....))))))), in that order: 48.1 °C and -35.1 kcal/mol.
As for GATGCCGCGAAAGCGATC (((..(((....)))))), in series [1], the Tm is 28 °C. Further, in series [2], the folding enthalpy was -7.36 kcal/mol.
As to GAAGACGAAAGTCGTTC ((((((....))).))), the Tm in series [1] was 37.9 °C. Moreover, the folding enthalpy in series [2] was -12.3 kcal/mol.
For GTTGGCGGAAACACCAAC (((((.(....).))))), in that order: 47.4 °C and -36 kcal/mol.
Turning to GGCTAAGGAAACCTAGCC (((((.(....).))))), the Tm in series [1] turned out to be 46.6 °C. For the same sequence, the folding enthalpy in series [2] is -31.5 kcal/mol.
For GCGAAAGGAAACTTCCGC (((.(((....))).))), the Tm in series [1] stood at 42.5 °C. The folding enthalpy in series [2] is -27.1 kcal/mol.
Turning to GCTCTGCGAAAGCATTGC ((..(((....)))..)), in series [1], the Tm worked out at 40.5 °C. Moreover, in series [2], the folding enthalpy is -14.2 kcal/mol.
Regarding GTCTTCCCGAAAGGGGAC (((..(((....)))))), in series [1], the Tm worked out at 35.9 °C. In series [2], the folding enthalpy was -12.5 kcal/mol.
Take GCGGAATGCCGC ((((....)))): the Tm in series [1] was determined as 53 °C. Besides, the folding enthalpy in series [2] is -24.3 kcal/mol.
As for CGATCGGAAACGAGCTCG ((((((....)))..))), the Tm in series [1] amounted to 29.8 °C. Also, in series [2], the folding enthalpy is -11.5 kcal/mol.
With GGTATCGAAAGATCAACC ((((((....)))..))), in series [1], the Tm came to 27 °C. Also, the folding enthalpy in series [2] is -12.9 kcal/mol.
With GGAGAGGCGAAAGCCTCC (((..(((....)))))), the Tm in series [1] was found to be 49.5 °C. Further, the folding enthalpy in series [2] was -7.4 kcal/mol.
For GAATGTGGAAACACACTC ((.((((....)))).)), in series [1], the Tm is 29.8 °C. The folding enthalpy in series [2] is -11.6 kcal/mol.
Consider GGAGGCGAAAGCCGGTCC ((((((....)))..))), for which the Tm in series [1] is 43.3 °C. Besides, the folding enthalpy in series [2] was -9.6 kcal/mol.
On to GAGTGTGAAAACACTC ((((((....)))))), for which, in series [1], the Tm came to 60.9 °C. Further, the folding enthalpy in series [2] was -35 kcal/mol.
Regarding GCTTGTGCGAAAGCAAGC (((..(((....)))))), the Tm in series [1] amounted to 46.5 °C. Moreover, in series [2], the folding enthalpy was -22.9 kcal/mol.
On to CGTTTCGGAAACGAACG (((.(((....)))))), for which the Tm in series [1] was determined as 44.9 °C. Moreover, in series [2], the folding enthalpy is -26.3 kcal/mol.
For CGCAACGGAAACGTGCG (((.(((....)))))), in that order: 56.5 °C and -31.8 kcal/mol.
Take GGGATTGGAAACAATCCC (((((((....))))))): the Tm in series [1] worked out at 60.5 °C. In series [2], the folding enthalpy is -41.9 kcal/mol.
For GCTGCTACGAAAGTAAGC (((..(((....)))))), in that order: 41.5 °C and -17.1 kcal/mol.
Regarding ACGAAGAAATTCGT (((((....))))), in series [1], the Tm is 38 °C. In addition, the folding enthalpy in series [2] is -18.1 kcal/mol.
As to GAACCAGGAAACCGGTTC (((((.(....).))))), the Tm in series [1] is 45.1 °C. Also, in series [2], the folding enthalpy is -36.3 kcal/mol.
For GGTGTGCGAAAGCAACC (((.(((....)))))), in that order: 52.1 °C and -17 kcal/mol.
Take GAGAAACGAAAGTTCCTC (((.(((....))).))): the Tm in series [1] worked out at 36.5 °C. Also, the folding enthalpy in series [2] was -27 kcal/mol.
For GCTGGAGCGAAAGCTAGC (((..(((....)))))), the Tm in series [1] came to 49.9 °C. For the same sequence, in series [2], the folding enthalpy is -16.6 kcal/mol.
With GGCCTCCGAAAGGATGCC (((.(((....))).))), the Tm in series [1] worked out at 56.5 °C. Also, the folding enthalpy in series [2] was -37.2 kcal/mol.
For GATCGTCCCCACGATC ((((((....)))))), in that order: 53.9 °C and -41.8 kcal/mol.
With GTGCTAGGAAACTAGTAC ((.((((....)))).)), the Tm in series [1] was determined as 44.9 °C. The folding enthalpy in series [2] is -33.5 kcal/mol.
As for GTAATTCGAAAGAACTAC (((.(((....))).))), the Tm in series [1] was found to be 30 °C. Moreover, the folding enthalpy in series [2] is -14.6 kcal/mol.
In the case of GAGGCCGAAAGGCTCTC ((((((....))).))), in series [1], the Tm worked out at 54.7 °C. In addition, in series [2], the folding enthalpy is -17.9 kcal/mol.
On to GATCATCCCTATGATC ((((((....)))))), for which the Tm in series [1] came out at 47.5 °C. Further, in series [2], the folding enthalpy was -37.4 kcal/mol.
Take GGCGCTGGAAACAGCGTC (.(((((....))))).): the Tm in series [1] is 65.9 °C. For the same sequence, in series [2], the folding enthalpy was -23 kcal/mol.
On to GTTGTCGAAAGACAGAAC ((((((....)))..))), for which the Tm in series [1] amounted to 35.6 °C. For the same sequence, the folding enthalpy in series [2] was -12.9 kcal/mol.
For GTAGTCGGAAACGGCTAC ((((.((....)).)))), in that order: 54.6 °C and -43.1 kcal/mol.
For the sequence GTAAATCGAAAGATTAC (((.(((....)))))), in series [1], the Tm came out at 33.9 °C. The folding enthalpy in series [2] is -14 kcal/mol.
Take GCCGGTGCGAAAGCAGGC (((..(((....)))))): the Tm in series [1] was found to be 56.8 °C. For the same sequence, the folding enthalpy in series [2] is -17.1 kcal/mol.
For GTGTCCCCGAAAGGGCAC (((..(((....)))))), in that order: 49.6 °C and -21.4 kcal/mol.
For GTATCGGGAAACCAATAC ((((.((....)).)))), in that order: 30.3 °C and -24.6 kcal/mol.
As to GCAAGACGAAAGTCATGC (((.(((....))).))), in series [1], the Tm amounted to 54.4 °C. Also, the folding enthalpy in series [2] was -32.2 kcal/mol.
For the sequence GGAACCGAAAGGTTGTCC ((((((....)))..))), in series [1], the Tm came out at 36.1 °C. The folding enthalpy in series [2] was -11.5 kcal/mol.
Consider GTCCCCGAAAGGGCAGAC ((((((....)))..))), for which the Tm in series [1] is 36.7 °C. Also, the folding enthalpy in series [2] was -13 kcal/mol.
In the case of GAAATGCGAAAGCAGTTC (((.(((....))).))), the Tm in series [1] was 52.4 °C. Further, the folding enthalpy in series [2] is -33.5 kcal/mol.
Take GATCACCGAAAGGTCATC (((.(((....))).))): the Tm in series [1] is 32.5 °C. Moreover, the folding enthalpy in series [2] was -16.8 kcal/mol.
For GCGCTGCGAAAGCCTCGC (((..((....))..))), in that order: 47.6 °C and -22 kcal/mol.
Take GAGAACGGAAACGTTCCC (.(((((....))))).): in series [1], the Tm is 40 °C. For the same sequence, the folding enthalpy in series [2] is -11.9 kcal/mol.
On to GCCCTGCGAAAGCTGCGC ((.(.((....)).).)), for which, in series [1], the Tm is 40.2 °C. Also, in series [2], the folding enthalpy is -16.9 kcal/mol.
Consider GAGTTGGAAACAACTC ((((((....)))))), for which, in series [1], the Tm was determined as 57.3 °C. The folding enthalpy in series [2] is -34.6 kcal/mol.
As for GTGGTGGGAAACCACTGC (..((((....))))..), the Tm in series [1] turned out to be 55.1 °C. Besides, the folding enthalpy in series [2] is -24.2 kcal/mol.
For GAACCCGAAAGGGGCTTC ((((((....)))..))), in that order: 51 °C and -20 kcal/mol.
For GCGGAGGCCCGC ((((....)))), in that order: 53.8 °C and -17.4 kcal/mol.
For GCGAATGTCGC ((((...)))), in that order: 46.7 °C and -17.6 kcal/mol.
As for GGGGTTTCGAAAGAACCC (((..(((....)))))), the Tm in series [1] amounted to 50.8 °C. Moreover, the folding enthalpy in series [2] is -32.9 kcal/mol.
Turning to GATCTAGGATAGATC ((((((...)))))), the Tm in series [1] is 48.7 °C. For the same sequence, the folding enthalpy in series [2] is -32.1 kcal/mol.
Regarding GACTGCGAAAGCAAAGTC ((((((....)))..))), the Tm in series [1] was found to be 47 °C. Also, the folding enthalpy in series [2] was -21.7 kcal/mol.
With GATCGCGCGGCGATC ((((((...)))))), the Tm in series [1] came out at 68.5 °C. Moreover, the folding enthalpy in series [2] is -34.6 kcal/mol.
As for GTTACTCGAAAGAGGAAC (((.(((....))).))), in series [1], the Tm is 53.6 °C. In addition, the folding enthalpy in series [2] was -36.2 kcal/mol.
For GATCCCATTGGGATC ((((((...)))))), in that order: 65.5 °C and -31.9 kcal/mol.
